For one test, the system named is importins α. In words: Competition of biotinylated peptides with native auto-inhibitory regions. The format is binding, human. The note with it: biotinylated peptide, Jurkat lysate, pull-down. In short, it runs like this:
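Biotinylated peptides of importin α1, α3, α4, α5 and α7 auto-inhibitory regions, with biotinylated NLS and mutant NLS peptides, each added separately to whole-cell lysate of Jurkat T cells. Per pull-down protocol: 10 nmols peptide, lysate 1.5 mg/mL total protein, overnight. Complexes captured on streptavidin beads; importins detected by immunoblot.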

The next test concerns IκBα. In words: Half-life of endogenous IκBα in Jurkat T cells. It is filed as cell-based, human. The note with it: 1 μmol/L 30 minutes before cycloheximide, PMA/Iono-stimulated Jurkat. In short, it runs like this: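 Jurkat T cells given cycloheximide 10 μg/mL. 30 min later, left unstimulated or given PMA 5 nmol/L plus ionomycin 2 μmol/L. Parallel samples had epoxomicin 1 μmol/L 30 min before cycloheximide. Cells sampled at […]; two-step hypotonic NP-40/0.45 mol/L NaCl lysates. Infrared quantitative immunoblot; signal normalised to β-actin, expressed as % of t0; mean±SD of ≥3 experiments.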

For the next test, the target named is GST-tagged Imp α5 ΔIBB (Homo sapiens, UniProt P52294). In words: Bio-Layer Interferometry. It is filed as binding. In short, it runs like this:
(§1)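 Human importin α1 or α5 lacking the importin-β-binding domain (aa 1-100), GST-tagged, expressed in E. coli BL21(DE3)-RIL as inclusion bodies. Refolded, GST-affinity purified and dialysed into pH 7.0 "intracellular" buffer. Biotinylated peptide (5 nmol/L) loaded on streptavidin biosensors, 10 min, 37°C. Protein at 50–200 nmol/L, 30°C, with GST alone as control. Association 15 min, dissociation 15 min; curves fitted 1:1 or 2:1; 3 independent experiments.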
(Biolayer interferometry detects binding as a change in optical thickness at a sensor tip.)

A further test relates to GST-tagged Imp α1 ΔIBB. In words: Bio-Layer Interferometry. It is filed as binding, human. In short, it runs like this: as §1
In the next test the test system is Imp α7. Put plainly: Importin binding. Details: species or system human. The note with it: biotinylated peptide, whole cell lysates, SA-bead pull-down, immunoblot. In short, it runs like this:
(§2)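 Biotinylated peptides (N-terminal biotin, 5-Gly spacer), 10 nmols, incubated overnight with whole-cell lysates of unstimulated Jurkat, HeLa S3 or EA.hy926 cells (Jurkat at 1.5 mg/mL total protein). Captured on streptavidin beads; immunoblotted for importins α1, α3, α4, α5, α7, β1, with GAPDH as nonspecific control. Binding strength judged from pulled-down versus lysate amount, alongside GAPDH-normalised importin abundance per cell type.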

For test [1], the system named is Imp α4. In words: Importin binding. Set-up: species or system human. The note with it: Jurkat T cell lysate compared to HeLa S3 and EA.hy926. In short, it runs like this: as §2
Test [2] concerns Imp α1. Put plainly: Importin binding. Set-up: species or system human. In short, it runs like this: as §2
In the next test the test system is Imp α3. Put plainly: Importin binding. Details: species or system human. Conditions: HeLa S3 lysate compared to other cell types. In short, it runs like this: as §2
In test [3] the test system is Imp α4. Put plainly: Competition binding assay, Imp α4. Set-up: species or system human. The note with it: free N50 0-300 μmol/L, Jurkat lysate 1.5 mg/mL. In short, it runs like this:
(§3)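 Unlabelled N50 (0, 10, 30, 100, 300 μmol/L) incubated overnight at 4°C with unstimulated Jurkat lysate at 1.5, 0.3 or 0.05 mg/mL total protein. Unbound importins then pulled down with biotinylated N50 on streptavidin beads and quantified by immunoblot. Bead-bound signal without competitor set to 100%; percentage remaining per concentration, mean±SD of 3 independent experiments.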

The subject of test [4] is Imp α5. Put plainly: Importin binding. Set-up: species or system human. In short, it runs like this:
as §2

Test [5] has as its system Imp α1. In words: Competition binding assay, Imp α1. Details: species or system human. Conditions: free N50 0-300 μmol/L, Jurkat lysate 1.5 mg/mL. In short, it runs like this:
as §3

In test [6] the test system is Imp α5. Put plainly: Competition binding assay, Imp α5. Details: species or system human. Conditions: free N50 0-300 μmol/L, Jurkat lysate. In short, it runs like this:
as §3

Entries after “also recorded” stand apart in the source; their conditions may differ.

Chain of GST-tagged Imp α5 ΔIBB (P52294 101-538 limits assumed, stated change not applied): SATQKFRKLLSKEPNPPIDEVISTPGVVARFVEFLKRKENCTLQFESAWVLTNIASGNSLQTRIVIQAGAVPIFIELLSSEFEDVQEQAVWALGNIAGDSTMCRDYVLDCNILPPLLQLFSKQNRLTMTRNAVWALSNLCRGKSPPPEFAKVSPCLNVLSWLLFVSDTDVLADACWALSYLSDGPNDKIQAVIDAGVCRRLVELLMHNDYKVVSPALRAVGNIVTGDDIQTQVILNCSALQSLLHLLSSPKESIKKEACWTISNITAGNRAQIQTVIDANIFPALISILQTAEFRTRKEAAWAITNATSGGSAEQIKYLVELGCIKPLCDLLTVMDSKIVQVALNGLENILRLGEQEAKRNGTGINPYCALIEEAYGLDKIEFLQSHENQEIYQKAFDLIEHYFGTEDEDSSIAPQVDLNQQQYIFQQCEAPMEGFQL

In the case of IQLRKQKREQQLFKRRNVELI [AR7], the “competition with native ARs of importins α” value in the test on importins α is “successfully competed with native ARs of all importins α, including its own”.

As to `CC[C@H](C)[C@H](NC(=O)[C@H]([C@@H](C)CC)N(C)C(C)=O)C(=O)N[C@H](C(=O)N[C@@H](CC(C)C)C(=O)[C@@]1(C)CO1)[C@@H](C)O` [epoxomicin], in the test with IκBα, the “effect on turnover of IκBα” value is on record as “drastically slowed turnover”.

Consider VQRDEQKLMP [N50M], for which, on GST-tagged Imp α5 ΔIBB (biotinylated peptide immobilized, Imp α5 ΔIBB 200 nmol/L), the “BLI response with Imp α5” value is listed as “at the background level”. Also, in the test on GST-tagged Imp α1 ΔIBB (biotinylated peptide immobilized, Imp α1 ΔIBB 200 nmol/L), the “BLI response with Imp α1” value is listed as “at the background level”.

Regarding VQRKRQKLMP [N50], the “competition with native ARs of importins α” value with importins α is reported as “successfully competes”. Moreover, the “interaction with Imp α7” value in the test with Imp α7 is reported as “inability to detect any interactions; also recorded: inaccessible to this peptide”. Besides, the “relative strength of interaction with Imp α4” value in the test with Imp α4 [1] is reported as “stronger”. The “relative strength of interaction with Imp α1” value in the test on Imp α1 [2] (EA.hy926 lysate compared to Jurkat T cells) and in the test on Imp α1 [2] (HeLa S3 lysate compared to Jurkat T cells) was “weaker” each time. Moreover, in the test with Imp α3, the “relative strength of interaction with Imp α3” value is listed as “stronger”. Moreover, in the test with Imp α4 [3], the “inhibition of Imp α4 binding to immobilized N50, in words” value is “slightly inhibited; also recorded: do not substantially inhibit binding”. Moreover, the “binding to Imp α5, in words” value on GST-tagged Imp α5 ΔIBB (BLI) is “specific, high‐affinity binding; also recorded: preferential and specific binding”. At GST-tagged Imp α5 ΔIBB (BLI, normalized by subtracting GST), the “maximum response with Imp α5 relative to maximum response with Imp α1” value is listed as “more than 20 fold”. Also, the “relative strength of interaction with Imp α5” value in the test on Imp α5 [4] (all 3 cell types (Jurkat, HeLa S3, EA.hy926)) is on record as “similarly strong in all 3 cell types”. The “relative amount of Imp α5 bound to biotinylated N50” value in the test on Imp α5 [4] (compared with any of the other detected proteins) is “strikingly higher than any of the other detected proteins”. Further, the “inhibition of Imp α1 binding to immobilized N50, in words” value in the test with Imp α1 [5] was “slightly inhibited; also recorded: do not substantially inhibit binding”. In addition, the “inhibition of Imp α5 binding to immobilized N50, in words” value in the test with Imp α5 [6] is reported as “tightly controlled by unlabeled peptide in all lysate total protein concentrations; also recorded: concentration dependent”. Further, the “binding to Imp α1, in words” value with GST-tagged Imp α1 ΔIBB (BLI) was “not Imp α1; also recorded: nonspecific; also recorded: low affinity”.

Source of the values: paper PMC3835248 (Journal of the American Heart Association: Cardiovascular …, 2013).
